ChEMBL document CHEMBL1909578, “New diarylureas and diarylamides containing 1,3,4-triarylpyrazole scaffold: Synthesis, antiproliferative evaluation against melanoma cell lines, ERK kinase inhibition, and molecular docking studies” (Eur J Med Chem, 2011)
pIC50: −log10 of the molar value.

Tests used:
[1] = tested on: SK-MEL-2; assay: Antiproliferative activity against human SK-MEL-2 cells after 48 hrs by SRB assay; type: functional, cell-based; conditions: SK-MEL-2, 48 h
Method in brief: (§1)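 NCI melanoma panel grown in RPMI 1640 with 5% FBS and 2 mM glutamine. Seeded at 5000–40,000 cells/well, then 24 h before dosing, with time-zero plates fixed. Five concentrations (10-fold or 1/2-log dilutions from DMSO stock) for 48 h. Cells TCA-fixed, stained with 0.4% SRB, read at 515 nm. IC50 is 50% reduction in net protein increase, from (Ti−Tz)/(C−Tz).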

[2] = tested on: UACC-62; assay: Antiproliferative activity against human UACC62 cells after 48 hrs by SRB assay; type: functional, cell-based; conditions: UACC-62, 48 h; method in brief: as §1
[3] = tested on: UACC-257; assay: Antiproliferative activity against human UACC257 cells after 48 hrs by SRB assay; type: functional, cell-based; conditions: UACC-257, 48 h; method in brief: as §1
[4] = tested on: SK-MEL-28; assay: Antiproliferative activity against human SK-MEL-28 cells after 48 hrs by SRB assay; type: functional, cell-based; conditions: SK-MEL-28, 48 h; method in brief: as §1
[5] = tested on: LOX IMVI; assay: Antiproliferative activity against human LOXIMVI cells after 48 hrs by SRB assay; type: functional, cell-based; method in brief: as §1
[6] = tested on: SK-MEL-5; assay: Antiproliferative activity against human SK-MEL-5 cells after 48 hrs by SRB assay; type: functional, cell-based; conditions: SK-MEL-5, 48 h; method in brief: as §1
[7] = tested on: MDA-MB-435; assay: Antiproliferative activity against human MDA-MB-435 cells after 48 hrs by SRB assay; type: functional, cell-based; conditions: MDA-MB-435, 48 h; method in brief: as §1
[8] = Antiproliferative activity against human A375P cells after 48 hrs by MTT assay; type: functional, cell-based
Method in brief: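 A375P cells grown in DMEM with 10% FBS and 1% penicillin/streptomycin at 37 °C, 5% CO2. Cells detached with 0.05% trypsin-0.02% EDTA, seeded at 5×10^3 cells/well, and left 24 h. Then exposed for 48 h to 12-point 3-fold serial dilutions. Viability read by MTT reduction, absorbance at 590 nm. IC50 derived from the concentration-response curve.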

[9] = tested on: M14; assay: Antiproliferative activity against human M14 cells after 48 hrs by SRB assay; type: functional, cell-based; conditions: M14, 48 h; method in brief: as §1
[10] = biological target: Mitogen-activated protein kinase; ERK1/ERK2 (Homo sapiens) (UniProt P27361+P28482); assay: Inhibition of ERK1/2 phosphorylation in human A375P cells after 24 hrs by immunoblotting; type: cell-based
Method in brief: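 A375P melanoma cells treated with 1, 3 and 10 μM compound for 24 h. Lysed in RIPA buffer, sonicated, centrifuged, and protein quantified by DC assay. Lysates run on SDS-PAGE and immunoblotted for phospho-ERK1/2, with β-actin as loading reference.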

Sequence of Mitogen-activated protein kinase; ERK1/ERK2 (Homo sapiens) (P27361 whole entry, looked up): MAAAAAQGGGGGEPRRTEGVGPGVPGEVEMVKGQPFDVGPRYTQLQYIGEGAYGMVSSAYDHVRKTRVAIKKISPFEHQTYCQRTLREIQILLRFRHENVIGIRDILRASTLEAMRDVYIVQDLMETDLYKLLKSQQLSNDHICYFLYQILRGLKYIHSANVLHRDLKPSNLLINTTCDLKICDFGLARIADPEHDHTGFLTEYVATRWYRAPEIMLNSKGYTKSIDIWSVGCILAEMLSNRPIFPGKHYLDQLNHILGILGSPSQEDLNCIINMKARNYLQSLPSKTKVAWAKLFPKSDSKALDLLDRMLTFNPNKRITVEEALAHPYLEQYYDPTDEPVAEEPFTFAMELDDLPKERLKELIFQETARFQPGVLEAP
Sequence of Mitogen-activated protein kinase; ERK1/ERK2 (Homo sapiens) (P28482 whole entry, looked up): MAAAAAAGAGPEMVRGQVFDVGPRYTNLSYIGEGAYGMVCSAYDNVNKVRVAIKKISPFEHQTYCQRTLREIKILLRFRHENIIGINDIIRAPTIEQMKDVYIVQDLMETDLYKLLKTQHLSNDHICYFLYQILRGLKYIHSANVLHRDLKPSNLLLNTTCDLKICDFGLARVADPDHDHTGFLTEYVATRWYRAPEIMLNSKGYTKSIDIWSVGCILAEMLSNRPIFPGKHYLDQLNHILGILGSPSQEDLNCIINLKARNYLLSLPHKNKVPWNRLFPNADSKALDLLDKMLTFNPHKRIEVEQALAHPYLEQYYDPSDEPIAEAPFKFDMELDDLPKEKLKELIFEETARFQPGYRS

pIC50 [1] | pIC50 [4] | pIC50 [6] | pIC50 [7] | inhibition [10] | Compound | pIC50 [2] | pIC50 [3] | pIC50 [5] | pIC50 [8] | pIC50 [9]
5.79 | 5.73 | 5.80 | 5.80 | – | COc1cc(-c2nn(-c3ccc(NC(=O)Nc4ccc(Cl)c(C(F)(F)F)c4)cc3)cc2-c2ccncc2)ccc1Cl | 5.75 | 5.79 | 5.84 | 4.85 | 5.76
– | – | – | – | – | CNC(=O)c1cc(Oc2ccc(NC(=O)Nc3ccc(Cl)c(C(F)(F)F)c3)cc2)ccn1 [SORAFENIB] | – | – | – | 4.94 | –
5.50 | 5.55 | 5.80 | 5.60 | – | COc1cc(-c2nn(-c3ccc(NC(=O)c4ccc(Cl)c(C(F)(F)F)c4)cc3)cc2-c2ccncc2)ccc1Cl | 5.66 | 5.23 | 5.81 | 5.01 | 5.72
5.74 | 5.70 | 5.78 | 5.75 | – | O=C(Nc1ccc(-n2cc(-c3ccncc3)c(-c3ccc(Cl)c(O)c3)n2)cc1)Nc1cc(C(F)(F)F)cc(C(F)(F)F)c1 | 5.65 | 5.70 | 5.79 | < 4.70 | 5.75
< 4.00 | < 4.00 | 4.92 | < 4.00 | – | COc1cc(-c2nn(-c3ccc(NC(=O)c4cc(Cl)cc(Cl)c4)cc3)cc2-c2ccncc2)ccc1Cl | 5.34 | < 4.00 | 5.51 | < 4.70 | 5.13
– | – | – | – | – | O=C(Nc1ccc(-n2cc(-c3ccncc3)c(-c3ccc(Cl)c(O)c3)n2)cc1)Nc1ccc(Cl)c(Cl)c1 | – | – | – | 4.87 | –
– | – | – | – | – | COc1cc(-c2nn(-c3ccc(NC(=O)c4cc(C(F)(F)F)cc(C(F)(F)F)c4)cc3)cc2-c2ccncc2)ccc1Cl | – | – | – | < 4.70 | –
– | – | – | – | – | O=C(Nc1ccc(-n2cc(-c3ccncc3)c(-c3ccc(Cl)c(O)c3)n2)cc1)Nc1cccc(Cl)c1Cl | – | – | – | 4.77 | –
5.80 | 5.97 | 5.97 | 5.92 | – | O=C(Nc1ccc(-n2cc(-c3ccncc3)c(-c3ccc(Cl)c(O)c3)n2)cc1)c1ccc(Cl)c(C(F)(F)F)c1 | 5.69 | 5.59 | 6.44 | 5.17 | 6.08
– | – | – | – | – | COc1cc(-c2nn(-c3ccc(NC(=O)Nc4cccc(Cl)c4Cl)cc3)cc2-c2ccncc2)ccc1Cl | – | – | – | < 4.70 | –
5.16 | 5.56 | 5.85 | 5.42 | – | O=C(Nc1ccc(-n2cc(-c3ccncc3)c(-c3ccc(Cl)c(O)c3)n2)cc1)c1cc(Cl)cc(Cl)c1 | 5.56 | 5.24 | 5.92 | 5.17 | 5.82
5.39 | 5.53 | 5.94 | 5.56 | Dose-dependent effect | O=C(Nc1ccc(-n2cc(-c3ccncc3)c(-c3ccc(Cl)c(O)c3)n2)cc1)c1ccc(Cl)c(Cl)c1 | 5.49 | 5.32 | 5.84 | 5.17 | 5.63
5.77 | 5.71 | 5.82 | 5.73 | – | COc1cc(-c2nn(-c3ccc(NC(=O)Nc4cc(C(F)(F)F)cc(C(F)(F)F)c4)cc3)cc2-c2ccncc2)ccc1Cl | 5.81 | 5.64 | 5.79 | 4.93 | 5.70
5.77 | 5.79 | 5.82 | 5.88 | – | O=C(Nc1ccc(-n2cc(-c3ccncc3)c(-c3ccc(Cl)c(O)c3)n2)cc1)Nc1ccc(Cl)c(C(F)(F)F)c1 | 5.77 | 5.82 | 5.84 | 4.83 | 5.84
5.18 | 5.31 | 5.81 | 5.39 | – | O=C(Nc1ccc(-n2cc(-c3ccncc3)c(-c3ccc(Cl)c(O)c3)n2)cc1)c1cc(C(F)(F)F)cc(C(F)(F)F)c1 | 4.84 | 5.05 | 5.60 | < 4.70 | 5.20
5.24 | 4.39 | 5.78 | 5.15 | – | COc1cc(-c2nn(-c3ccc(NC(=O)c4ccc(Cl)c(Cl)c4)cc3)cc2-c2ccncc2)ccc1Cl | 5.20 | < 4.00 | 5.56 | 4.89 | 4.65
5.46 | 5.40 | 5.55 | 5.54 | – | COc1cc(-c2nn(-c3ccc(NC(=O)Nc4ccc(Cl)c(Cl)c4)cc3)cc2-c2ccncc2)ccc1Cl | 5.47 | 5.50 | 5.70 | < 4.70 | 5.59
